Source: PubChem
PostGolgi ctrl: yeast control strain growth, post-Golgi counter-screen. 98,000 tested, 5% active. efflux-deficient yeast background strain, growth absorbance A615, 16 h. AID 738. inhibition, % at 10 µM
Yeast lifespan up: extends the lifespan of yeast; S. cerevisiae growth with nicotinamide, OD615; deaD strain in restrictive glucose medium; 130,000 tested, 0.68% active; inhibition of the nicotinamide effect, % at 10 µM;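 active = inhibition above a set limit, placed 3 SD over the median of all compounds, cut at about 26% in these data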
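assay system = DeaD-strain S. cerevisiae | buffer or medium = restrictive glucose medium | reagent = 1.5 mM nicotinamide | compound = 10 µM single point, 0.25% DMSO | incubation = 48 h compound exposure at 30 °C, humidified | signal = OD615 measurement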
Yeast growth inh: reduces growth of yeast BB579 in restrictive medium | 140,000 tested, 0.51% active | S. cerevisiae BB579 growth, OD615, 48 h | AID 804 | inhibition, % at 10 µM;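 active = inhibition above a set limit, 3 SD over the mean compound inhibition, cut at about 44% in these data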
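System: DeaD yeast strain BB579; buffer or medium: CSMM-D dextrose restrictive medium; technique: OD at 615 nm; schedule: 4 h cell preincubation, 48 h compound exposure, 30 °C humidified; doses: single 10 µM dose; controls: amphotericin B 10 µg/mL, positive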
PostGolgi yeast: growth inhibition of a yeast mutant, post-Golgi transport screen | post-Golgi transport phenotypic cell assay | inhibition, % at 10 µM | AID 739 | 98,000 tested, 0.9% active;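 note: yeast cells grown in 1536-well plates; yeast grown about 18 h at 30C before absorbance read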
Large screens that a line does not name were inactive. This excerpt belongs to a sample that is enriched for hits. Cut-off read from the data, not from the text of the source, unless noted: active = inhibition above about 30%; inactive = the rest.

Cc1ccccc1OCC(O)Cn1c2ccccc2c2ccccc21 (configuration not stated)	PostGolgi ctrl 38
CCCC(=O)NCCCc1nc2ccccc2n1C	none
Cc1cccc(-c2c3c(=O)n(C)c(=O)n(C)c3cn2C2CCCCC2)c1	PostGolgi yeast 76
N#Cc1nc(-c2cccs2)oc1NCC1CCCO1 (configuration not stated)	PostGolgi ctrl 39
O=C(COc1cccc(NC(=O)c2cccc([N+](=O)[O-])c2)c1)c1ccc(Br)cc1	none
CC(C)CNC(=O)c1cccc(NC(=O)c2ccc(Cl)c([N+](=O)[O-])c2)c1	none (no result: PostGolgi ctrl, PostGolgi yeast)
CCOC(=O)C1=C(C)NC(C)=C(C(=O)OCC)C1c1cccs1	none (no result: PostGolgi ctrl, PostGolgi yeast)
COc1cc(OC)cc(-c2cc3nc(C)c(CCC(=O)NC(C)CCc4ccco4)c(C)n3n2)c1 (configuration not stated)	none
C=CCOc1c(Br)cc(CNc2ccc(NC(=O)C(C)C)c(OC)c2)cc1OC	none
Cc1c(Cl)cccc1NC(=O)c1cc(-c2ccccc2O)n[nH]1	none
CCCCN(CC)C(=O)Cc1cn(C)c2ccccc12	none
O=C(c1n[nH]c2c1CCCC2)n1ccnc1	none
CCn1c(SCC(=O)NC(C)c2ccccc2)nc2ccccc21 (configuration not stated)	none
Cc1cccnc1NC(=O)Cn1nc(-c2ccccc2)oc1=S	none (no result: PostGolgi ctrl, PostGolgi yeast)
O=C(Nc1nnc(C2CC2)s1)c1ccncc1	none
Cc1onc(-c2ccccc2)c1C(=O)Nc1sc2c(c1C(N)=O)CCC2	PostGolgi ctrl 36.5
COc1ccc(NS(=O)(=O)c2cccc(NC(=O)CCS(=O)(=O)c3ccccc3)c2)cc1	none (no result: PostGolgi ctrl, PostGolgi yeast)
CCCCN(CCCC)C(=O)CSc1nnc2n(C)c(=O)c3c4c(sc3n12)CCCC4	PostGolgi ctrl 34
Cc1cc(C)n(-c2nc(NCCO)c3c4c(sc3n2)CCCC4)n1	none
CC1CCN(C(=O)Cn2c(=O)n(Cc3ccc4c(c3)OCO4)c(=O)c3ccccc32)CC1	none
Cc1cccc(S(=O)(=O)Nc2cccc(-c3cn4ccsc4n3)c2)c1	PostGolgi ctrl 46.1
COC(=O)CN1C(=O)Nc2ccc(Br)cc2C1c1ccccc1Cl (configuration not stated)	PostGolgi ctrl 33.4
O=C1NC(=O)/C(=C\c2ccccc2Oc2ccc(F)c(F)c2)S1	PostGolgi ctrl 43
COc1ccc(OC)c(NC(=O)Nc2ccc(Cl)cc2)c1	PostGolgi ctrl 41
Cn1c(=O)c2c(-c3ccccc3)n(C3CCCCC3)cc2n(C)c1=O	none
Cc1cc(C)nc(SCc2cc(=O)c(OC(=O)c3ccc(Cl)c([N+](=O)[O-])c3)co2)n1	Yeast lifespan up 30 (no result: PostGolgi ctrl, PostGolgi yeast)
Cc1ccc(N(C(=O)Cc2cccs2)C(C(=O)NC2CCCCC2)c2ccccn2)cc1C (configuration not stated)	none (no result: PostGolgi ctrl, PostGolgi yeast)
COc1cc2c(cc1OC)C(C)N(C(=O)c1cc3c(=O)oc4ccc(C)cc4c3s1)CC2 (configuration not stated)	none (no result: PostGolgi ctrl, PostGolgi yeast)
O=c1[nH]c2cccc(Cl)c2n(CCNc2ncc(C(F)(F)F)cc2Cl)c1=O	none
CCOc1ccc(N(C(C)C(=O)N/N=C(\C)c2cccc(NC(=O)c3ccccc3)c2)S(C)(=O)=O)cc1 (configuration not stated)	none
CCC(C)(C)n1nnnc1C(c1cccnc1)N1CCN(c2cccc(C(F)(F)F)c2)CC1 (configuration not stated)	PostGolgi ctrl 96.0, PostGolgi yeast 85.8
COc1ccc(OCC(=O)N2CCN(C(=O)COc3ccc(Br)cc3)CC2)cc1	PostGolgi ctrl 41
Cc1ccc(S(=O)(=O)C(C#N)c2nc3ccccc3nc2N2CCCC2)cc1 (configuration not stated)	Yeast lifespan up 72
CCCC(C)C(=O)Nc1nc(C)c(-c2csc(Nc3ccc(Cl)cc3)n2)s1 (configuration not stated)	PostGolgi ctrl 34
O=C(Cc1ccccc1)Nc1c2c(nn1-c1cccc(Cl)c1)CS(=O)(=O)C2	none
CCOC(=O)C1=C(C)NC(C)=C(C(=O)OCC)C1c1sccc1C	PostGolgi ctrl 38
NC(=O)c1c(NC(=O)c2cccs2)sc2c1CCCCCC2	PostGolgi ctrl 68.1
Cc1ccc(-c2ccc(/C=C3\C(=O)ON=C3c3ccccc3)o2)c([N+](=O)[O-])c1	Yeast lifespan up 71
CCCCCCCOc1ccc(OC(=O)c2ccncc2)cc1	none
Cc1ccc(NC(=O)c2nn(C34CC5CC(CC(C5)C3)C4)cc2[N+](=O)[O-])cc1	PostGolgi ctrl 61, PostGolgi yeast 79
CCOC(=O)CSc1nc2cc(C(=O)NCc3ccco3)ccc2c(=O)n1-c1ccc(F)cc1	none
c1ccc(-c2nc(-n3nc4ccccc4n3)nc3ccccc23)cc1	PostGolgi ctrl 78
Cc1ccc(C2CC(C(F)(F)F)n3nc(C(=O)NCc4ccco4)cc3N2)cc1 (configuration not stated)	PostGolgi ctrl 32
Cc1ccc(C)c(OCCOCCN2CCOCC2)c1	none
COCCn1c(C2CCCCC2)nc2sc3ccccc3c(=O)c2c1=O	PostGolgi ctrl 85, PostGolgi yeast 39
Cc1cccc(OCCn2cc(/C=N/NC(=O)c3ccncc3)c3ccccc32)c1	Yeast growth inh 54.1 (no result: PostGolgi ctrl, PostGolgi yeast)
Cc1csc(NC(=O)Cc2coc3cc(C)c(C(C)C)cc23)n1	Yeast growth inh 83
O=C(Nc1ccccn1)c1ccc(NC(=O)c2ccco2)cc1	PostGolgi ctrl 35
O=c1c(-c2nc3ccccc3s2)cccn1Cc1ccc(Cl)c(Cl)c1	PostGolgi ctrl 36
CCN(CC)CCCN(Cc1cc2cc3c(cc2[nH]c1=O)OCCO3)C(=O)Nc1ccc(F)cc1	PostGolgi yeast 35
CCCCC(=O)NNC(=S)NC(=O)CCC	Yeast growth inh 78 (no result: PostGolgi ctrl, Yeast lifespan up, PostGolgi yeast)
CCCOc1ccc2oc(=O)c3c(c2c1)CCCN3C(=O)CN1CCN(C(=O)c2ccco2)CC1	none
CCN1CCN(c2nc3ccccc3nc2C(C#N)S(=O)(=O)c2ccc(C)cc2)CC1 (configuration not stated)	none
COc1ccc(Cl)cc1NC(=O)Nc1cccc([N+](=O)[O-])c1C	PostGolgi ctrl 42
CC1C(=O)CC(c2ccco2)NC1c1ccco1 (configuration not stated)	none
Cc1ccc(N(CC(=O)O)S(=O)(=O)c2cccc3nonc23)cc1	none
COc1cc(NS(=O)(=O)c2ccc(C)cc2)ccc1-n1cnnn1	none
CC1=C2C(CCS2(=O)=O)CC2(C1)C(=O)OC(C)(C)OC2=O (configuration not stated)	none
O=C(Nc1nccs1)c1c(O)c2cccc3c2n(c1=O)CCC3	Yeast lifespan up 30
COc1ccc(-c2nc3c(c(=O)[nH]c(=O)n3Cc3ccccc3)n2Cc2ccccc2)cc1	PostGolgi ctrl 35
O=C(c1ccccc1)c1cccc(NC(=O)c2ccco2)c1	PostGolgi ctrl 38
COC(=O)Cc1cc(=O)n(-c2nc3ccccc3[nH]2)[nH]1	Yeast growth inh 72
CCN(Cc1ccccc1)C(=O)c1cc2c(=O)oc3ccc(C)cc3c2s1	PostGolgi ctrl 47.0
C[C@@H](C(=O)NCCc1c[nH]c2ccccc12)[C@H]1C[C@]1(C)[C@H](NC(=O)OCc1ccccc1)c1ccccc1	none (no result: PostGolgi ctrl, PostGolgi yeast)
